# ChEMBL document CHEMBL1770090, “Synthesis, antimicrobial, antioxidant, anti-hemolytic and cytotoxic evaluation of new imidazole-based heterocycles” (Eur J Med Chem, 2011)
# Columns and labels:
# Bacillus subtilis [1] = assay: Antimicrobial activity against Bacillus subtilis ATCC 6633 after 24 hrs by two fold serial dilution technique; type: functional; conditions: ATCC 6633, 24 h
# Outline: (§1)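 Tested only compounds giving inhibition zones ≥ 16 mm, by two-fold serial dilution in nutrient broth. Final concentrations were […], 175, 87.5, 43.8 and 21.9 µg/mL. Each 5 mL tube received 0.1 mL inoculum of about 1 × 10^8 CFU/mL and was incubated 24 h at 37 °C. MIC was the lowest concentration with no growth.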
# Pseudomonas aeruginosa [2] = assay: Antimicrobial activity against Pseudomonas aeruginosa ATCC 27953 after 24 hrs by agar well diffusion method; type: functional
# Outline: (§2)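 Agar well diffusion. Inocula of 100 µL: bacteria 1 × 10^8 CFU/mL on nutrient agar, yeast 1 × 10^6 CFU/mL on Sabouraud dextrose agar, fungi 1 × 10^4 spore/mL on potato dextrose agar. 10 mm wells received 100 µL of compound at 100 mg/mL in DMSO. Bacteria incubated 24 h at 37 °C, fungi 48 h at 28 °C. Controls were DMSO, ciprofloxacin 50 µg/mL and ketoconazole 50 µg/mL. Inhibition zone diameter in mm, scored N.A. to ++++, average of triplicates.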
# Escherichia coli [3] = assay: Antimicrobial activity against Escherichia coli ATCC 25922 after 24 hrs by agar well diffusion method; type: functional; outline: as §2
# Pseudomonas aeruginosa [4] = assay: Antimicrobial activity against Pseudomonas aeruginosa ATCC 27953 after 24 hrs by two fold serial dilution technique; type: functional; conditions: ATCC 27953, 24 h; outline: as §1
# Bacillus subtilis [5] = assay: Antimicrobial activity against Bacillus subtilis ATCC 6633 after 24 hrs by agar well diffusion method; type: functional; outline: as §2
# Klebsiella pneumoniae [6] = assay: Antimicrobial activity against Klebsiella pneumoniae ATCC 13883 after 24 hrs by agar well diffusion method; type: functional; outline: as §2
# Priestia megaterium [7] = assay: Antimicrobial activity against Bacillus megaterium ATCC 9885 after 24 hrs by two fold serial dilution technique; type: functional; conditions: ATCC 9885, 24 h; outline: as §1
# Priestia megaterium [8] = assay: Antimicrobial activity against Bacillus megaterium ATCC 9885 after 24 hrs by agar well diffusion method; type: functional; outline: as §2
# Klebsiella pneumoniae [9] = assay: Antimicrobial activity against Klebsiella pneumoniae ATCC 13883 after 24 hrs by two fold serial dilution technique; type: functional; conditions: ATCC 13883, 24 h; outline: as §1
# Escherichia coli [10] = assay: Antimicrobial activity against Escherichia coli ATCC 25922 after 24 hrs by two fold serial dilution technique; type: functional; conditions: ATCC 25922, 24 h; outline: as §1
# Aspergillus niger = assay: Antimicrobial activity against Aspergillus niger after 48 hrs by agar well diffusion method; type: functional; outline: as §2
# Staphylococcus aureus [11] = assay: Antimicrobial activity against Staphylococcus aureus ATCC 29213 after 24 hrs by two fold serial dilution technique; type: functional; conditions: ATCC 29213, 24 h; outline: as §1
# Staphylococcus aureus [12] = assay: Antimicrobial activity against Staphylococcus aureus ATCC 29213 after 24 hrs by agar well diffusion method; type: functional; outline: as §2
# Candida albicans = assay: Antimicrobial activity against Candida albicans NRRL Y-477 after 48 hrs by agar well diffusion method; type: functional; outline: as §2
# [13] = Antioxidant activity assessed as ABTS radical scavenging activity at 2 mM; type: functional
# Outline: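 ABTS (60 µM, 2 mL) was oxidized with MnO2 (25 mg/mL, 3 mL) in 0.1 M phosphate buffer pH 7, then centrifuged and filtered, with A734 adjusted to about 0.5. 50 µL of 2 mM compound in MeOH/phosphate buffer (1:1) was added. Colour loss expressed as % inhibition. L-ascorbic acid was the standard; blank and negative controls used MeOH/buffer.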
# [14] = Cytotoxicity against mouse EAC cells assessed as cell viability using trypan blue staining after 2 hrs by hemocytometer analysis; type: functional, cell-based; conditions: Ehrlich
# [15] = Antioxidant activity in rat erythrocytes assessed as inhibition of peroxyl radicals-induced hemolysis at 2 mM after 2 hrs; type: functional; conditions: Erythrocyte, read-out: INH
# Outline: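 Rat blood from cardiac puncture, heparinized. Erythrocytes were washed three times in 0.15 M NaCl. A 10% suspension in PBS pH 7.4 was mixed with an equal volume of 200 mM AAPH in PBS containing sample, then shaken at 37 °C for 2 h. Mixture diluted with 8 volumes of PBS and centrifuged; supernatant A540 compared with a water-lysed sample for complete hemolysis. L-ascorbic acid was the positive control. Mean ± SD.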
Structure (SMILES),MIC (Bacillus subtilis [1]) [µg/mL],diameter of the inhibition zone (DIZ) (Pseudomonas aeruginosa [2]),diameter of the inhibition zone (DIZ) (Escherichia coli [3]),MIC (Pseudomonas aeruginosa [4]) [µg/mL],diameter of the inhibition zone (DIZ) (Bacillus subtilis [5]),diameter of the inhibition zone (DIZ) (Klebsiella pneumoniae [6]),MIC (Priestia megaterium [7]) [µg/mL],diameter of the inhibition zone (DIZ) (Priestia megaterium [8]),MIC (Klebsiella pneumoniae [9]) [µg/mL],MIC (Escherichia coli [10]) [µg/mL],diameter of the inhibition zone (DIZ) (Aspergillus niger),MIC (Staphylococcus aureus [11]) [µg/mL],diameter of the inhibition zone (DIZ) (Staphylococcus aureus [12]),diameter of the inhibition zone (DIZ) (Candida albicans),inhibition [13] [%],IC50 [14] [µg/mL],percent hemolysis at 2000 µM [15] [%]
O=C(O)c1cn(C2CC2)c2cc(N3CCNCC3)c(F)cc2c1=O [CIPROFLOXACIN],10.9,>=21 mm,16 mm,10.9,>=21 mm,>=21 mm,21.9,16 mm,10.9,21.9,<=4 mm,21.9,16 mm,<=4 mm,–,–,–
C/C(=N\NC(=O)/C(C#N)=C\c1ccc(F)cc1)c1nc(-c2ccccc2)[nH]c1C,43.8,16 mm,16 mm,21.9,16 mm,10 mm,21.9,>=21 mm,–,21.9,<=4 mm,21.9,>=21 mm,<=4 mm,68.6,85.2,0.86
C/C(=N\N=C1\NC(=O)CS1)c1nc(-c2ccccc2)[nH]c1C,43.8,<=4 mm,<=4 mm,–,16 mm,16 mm,–,<=4 mm,21.9,–,<=4 mm,43.8,16 mm,<=4 mm,–,–,–
